Results taken from ChEMBL document CHEMBL1806481, “Synthesis and anti-inflammatory activity of novel biscoumarin-chalcone hybrids” (Bioorg Med Chem Lett, 2011).
Active and inactive are the calls of the source. The calls are words filed in the database; no cut-off is given here.

How the values were obtained:
[1] = Antiinflammatory activity in whole blood assessed as inhibition of LPS-induced TNFalpha production at 400 ug/ml; format: functional
[2] = Antiinflammatory activity in whole blood assessed as inhibition of LPS-induced TNFalpha production; format: functional, tissue-based
[3] = Antiinflammatory activity in whole blood assessed as inhibition of LPS-induced TNFalpha production at 200 ug/ml; format: functional
[4] = test system: Rattus norvegicus; test: Antiinflammatory activity in albino rat assessed as inhibition of carrageenin-induced paw oedema at 100 mg/kg, po after 3 hrs by plethysmographic analysis relative to control; format: functional
Outline: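 Rats received 100 mg/kg po. Oedema was induced by subplantar injection of 0.1 ml of 1% carrageenin into one hind paw. Paw volume was measured plethysmographically immediately after the injection and at 3 h. The volume difference gave the oedema, and percent inhibition was calculated against the control group. Ibuprofen was the reference at an equivalent dose.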

[5] = Antioxidant activity assessed as inhibition non-enzymatic reactants generated hydroxyl radical production at 200 ug/ml after 90 mins by spectrophotometry; format: functional
Outline: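 Hydroxyl radicals were generated non-enzymatically from deoxyribose (2.8 mM), FeSO4·7H2O (2 mM), sodium ascorbate (2.0 mM) and H2O2 (2.8 mM) in 50 mM KH2PO4 buffer, pH 7.4. Final volume was 2.5 mL, with or without test compound at 200 µg/mL. Mixtures were incubated at 37 °C for 90 min, MDA formed was measured, and mannitol was the standard. Values are mean SD of six.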

[6] = test system: Rattus norvegicus; test: Toxicity in albino rat at 100 mg/kg, po by autopsy; format: organism-based; design: dose 100 mg/kg, route oral; details: in vivo
[7] = test system: Rattus norvegicus; test: Toxicity in albino rat at 100 mg/kg, po by macroscopic analysis; details: in vivo
[8] = Antioxidant activity assessed as inhibition of xanthine-xanthine oxidase generated superoxide anion radical production assessed as formazone formation at 200 ug/ml after 30 mins by spectrophotometric analysis; format: functional
Outline: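 Superoxide generation was run with and without compound at 200 µg/mL. Fractions were sonicated in phosphate buffer, and mixtures were incubated at 37 °C for 30 min. The reaction was stopped with glacial acetic acid, and formazone formed was measured spectrophotometrically. Allopurinol was the standard, and values are mean SD of six.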

[9] = Antioxidant activity assessed as inhibition microsomal lipid peroxidation at 200 ug/ml by thiobarbituric acid test; format: functional; details: Microsome
Outline: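 Microsomal lipid peroxidation was measured with compound at 200 µg/mL and read as nmol MDA formed per mg protein. α-Tocopherol at 100 µg/mL was the standard. Values are mean SD of six.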

[10] = Toxicity in albino rat assessed as survival at 100 mg/kg, po; format: organism-based; design: dose 100 mg/kg, route oral; details: in vivo, read-out: Activity
Outline: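 Albino rats were dosed orally in the carrageenin hind-paw oedema study. Survival was recorded, and animals were examined macroscopically and by autopsy.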

[11] = Antioxidant activity assessed as inhibition microsomal lipid peroxidation at 100 ug/ml by thiobarbituric acid test; format: functional; details: Microsome
[12] = Antioxidant activity assessed as inhibition non-enzymatic reactants generated hydroxyl radical production at 100 ug/ml after 90 mins by spectrophotometry; format: functional
[13] = Antioxidant activity assessed as inhibition of xanthine-xanthine oxidase generated superoxide anion radical production assessed as formazone formation at 20 ug/ml after 30 mins by spectrophotometric analysis; format: functional
Outline: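 Reaction mixtures in phosphate buffer incubated at 37 °C for 30 min, then stopped with 0.5 mL glacial acetic acid. Superoxide quantified as formazone formed (nmol/min), read spectrophotometrically. Mean SD of six values.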

With `CC(=O)c1cc2cc(/C=C/C(=O)c3ccco3)c3c(ccc4c(C)cc(=O)oc43)c2oc1=O` as the molecule, how does the inhibition at 400 µg/mL [1] read?
Its inhibition at 400 µg/mL is 43%.

And the inhibition [2]?
The inhibition was “Dose-dependent effect”.

What about the inhibition at 200 µg/mL [3] of the same molecule?
The inhibition at 200 µg/mL was 25%.

And the inhibition in vivo at 100 mg/kg [4]?
Its inhibition in vivo at 100 mg/kg is 26%.

Which inhibition [4] does the source give for `CCOC(=O)c1cc2cc(/C=C/C(=O)c3ccccc3)c3c(ccc4c(C)cc(=O)oc43)c2oc1=O` here?
The inhibition was “inactive”.

Which inhibition [5] does the source give for `CCOC(=O)c1cc2cc(/C=C/C(=O)c3cccs3)c3c(ccc4c(C)cc(=O)oc43)c2oc1=O` here?
The inhibition was 26%.

And the Activity [6]?
Its Activity is “Non-toxic”.

What about the Activity [7] of the same molecule?
Its Activity is “Non-toxic”.

What about the inhibition [8] of the same molecule?
Its inhibition is 24%.

And the inhibition [9]?
The inhibition was 27%.

What about the inhibition in vivo at 100 mg/kg [4] of the same molecule?
The inhibition in vivo at 100 mg/kg was 8.77%.

And the survival [10]?
Its survival is 80%.

Which inhibition [5] does the source give for `CCOC(=O)c1cc2cc(/C=C/C(=O)c3ccco3)c3c(ccc4c(C)cc(=O)oc43)c2oc1=O` here?
Its inhibition is 21%.

And the Activity [6]?
Its Activity is “Non-toxic”.

And the Activity [7]?
The Activity was “Non-toxic”.

What about the inhibition [8] of the same molecule?
Its inhibition is 30%.

And the inhibition [9]?
The inhibition was 24%.

What about the inhibition in vivo at 100 mg/kg [4] of the same molecule?
Its inhibition in vivo at 100 mg/kg is 13%.

And the survival [10]?
The survival was 80%.

With `CCOC(=O)c1cc2cc(/C=C/C(=O)c3ccc(C)cc3)c3c(ccc4c(C)cc(=O)oc43)c2oc1=O` as the molecule, how does the inhibition [4] read?
Its inhibition is “inactive”.

For `CC(C)Cc1ccc(C(C)C(=O)O)cc1` (stereo unspecified) [IBUPROFEN], which inhibition in vivo at 100 mg/kg [4] is on record?
The inhibition in vivo at 100 mg/kg was 59.5%.

With `COC(=O)c1cc2cc(/C=C/C(=O)c3ccc(C)cc3)c3c(ccc4c(C)cc(=O)oc43)c2oc1=O` as the molecule, how does the inhibition [4] read?
The inhibition was “inactive”.

For `COC(=O)c1cc2cc(/C=C/C(=O)c3ccco3)c3c(ccc4c(C)cc(=O)oc43)c2oc1=O`, which inhibition [4] is on record?
Its inhibition is “inactive”.

For `Cc1c(C)c2c(c(C)c1O)CC[C@@](C)(CCC[C@H](C)CCC[C@H](C)CCCC(C)C)O2`, which inhibition [11] is on record?
Its inhibition is 41%.

What does the source list for `COC(=O)c1cc2cc(/C=C/C(=O)c3cccs3)c3c(ccc4c(C)cc(=O)oc43)c2oc1=O`?
Activity [6]: Non-toxic; Activity [7]: Non-toxic; inhibition in vivo at 100 mg/kg [4]: 3.5%; survival [10]: 80%

For `COC(=O)c1cc2cc(/C=C/C(=O)c3ccccc3)c3c(ccc4c(C)cc(=O)oc43)c2oc1=O`, which inhibition [5] is on record?
The inhibition was 27%.

And the inhibition at 400 µg/mL [1]?
The inhibition at 400 µg/mL was 21%.

And the inhibition [2]?
Its inhibition is “Dose-dependent effect”.

What about the inhibition at 200 µg/mL [3] of the same molecule?
The inhibition at 200 µg/mL was 4%.

And the inhibition [8]?
The inhibition was 29%.

And the inhibition [9]?
Its inhibition is 23%.

And the inhibition in vivo at 100 mg/kg [4]?
The inhibition in vivo at 100 mg/kg was 33%.

With `OC[C@@H](O)[C@@H](O)[C@H](O)[C@H](O)CO` as the molecule, how does the inhibition [12] read?
Its inhibition is 40%.

With `Oc1ncnc2[nH]ncc12` as the molecule, how does the inhibition [13] read?
Its inhibition is 42%.

Which inhibition at 400 µg/mL [1] does the source give for `CC(=O)c1cc2cc(/C=C/C(=O)c3ccc(C)cc3)c3c(ccc4c(C)cc(=O)oc43)c2oc1=O` here?
Its inhibition at 400 µg/mL is 47%.

And the inhibition [2]?
Its inhibition is “Dose-dependent effect”.

And the inhibition at 200 µg/mL [3]?
The inhibition at 200 µg/mL was 33%.

What about the inhibition in vivo at 100 mg/kg [4] of the same molecule?
The inhibition in vivo at 100 mg/kg was 29%.
